ChEMBL document CHEMBL3232717 (J Med Chem, 2014)

Columns and labels:
[1] = Plasma clearance in Sprague-Dawley rat at 1 mg/kg, iv and 2 mg/kg, po administered via gavage by LC-MS/MS analysis; type: ADME, organism-based
Procedure, shortened: (§1)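 Male Sprague-Dawley rats, fasted overnight with water ad libitum and fed 4 h after dosing. TFA salt given as a saline solution, either 1 mg/kg iv via femoral-vein cannula (n = 2) or 2 mg/kg po by gavage (n = 3). EDTA blood taken at 5 min (iv only), 15 and 30 min, and 1, 2, 4, 6, 8, 24 and 48 h. Plasma protein-precipitated with acetonitrile and assayed by LC-MS/MS; noncompartmental analysis.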

[2] = Volume of distribution at steady state in Sprague-Dawley rat at 1 mg/kg, iv and 2 mg/kg, po administered via gavage by LC-MS/MS analysis; type: ADME, organism-based; details: in vivo, read-out: Vdss; procedure, shortened: as §1
[3] = Terminal half life in Sprague-Dawley rat at 1 mg/kg, iv and 2 mg/kg, po administered via gavage by LC-MS/MS analysis; type: ADME, organism-based; details: in vivo, read-out: beta t1/2 (converted); procedure, shortened: as §1
[4] = Cmax in Sprague-Dawley rat at 2 mg/kg, po administered via gavage by LC-MS/MS analysis; type: ADME, organism-based; set-up: dose 2 mg/kg, route oral; details: in vivo; procedure, shortened: as §1
[5] = Tmax in Sprague-Dawley rat at 1 mg/kg, iv and 2 mg/kg, po administered via gavage by LC-MS/MS analysis; type: ADME, organism-based; details: in vivo; procedure, shortened: as §1
[6] = Oral bioavailability in Sprague-Dawley rat at 2 mg/kg administered via gavage by LC-MS/MS analysis; type: ADME, organism-based; details: in vivo; procedure, shortened: as §1
Rattus norvegicus [7] = assay: Dose normalized AUC in Sprague-Dawley rat at 1 mg/kg, iv and 2 mg/kg, po administered via gavage by LC-MS/MS analysis; type: ADME, organism-based; details: in vivo; procedure, shortened: as §1
[8] = Volume of distribution at steady state in beagle dog at 1 mg/kg, iv and 2 mg/kg, po administered via gavage by LC-MS/MS analysis; type: ADME, organism-based, Canis lupus familiaris; details: in vivo, read-out: Vdss
Procedure, shortened: (§2)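 Beagle dogs, fasted overnight with water ad libitum and fed 4 h postdose. TFA salt in saline given 1 mg/kg iv via cephalic vein (n = 2) or 2 mg/kg by gastric gavage (n = 2). EDTA blood drawn at 5 min (iv only), 15 and 30 min, and 1, 2, 4, 6, 8, 24, 30, 48 and 72 h. Acetonitrile-precipitated plasma quantified by LC-MS/MS; parameters derived noncompartmentally.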

[9] = Cmax in beagle dog at 2 mg/kg, po administered via gavage by LC-MS/MS analysis; type: ADME, organism-based, Canis lupus familiaris; set-up: dose 2 mg/kg, route oral; details: in vivo; procedure, shortened: as §2
[10] = Tmax in beagle dog at 1 mg/kg, iv and 2 mg/kg, po administered via gavage by LC-MS/MS analysis; type: ADME, organism-based, Canis lupus familiaris; details: in vivo; procedure, shortened: as §2
Canis familiaris = assay: Dose normalized AUC in beagle dog at 1 mg/kg, iv and 2 mg/kg, po administered via gavage by LC-MS/MS analysis; type: ADME, organism-based, Canis lupus familiaris; details: in vivo; procedure, shortened: as §2
in vivo [11] = details: beagle, dog, plasma, iv, 1 mg/kg
in vivo [12] = details: beagle, dog, po, 2 mg/kg
in vivo [13] = details: beagle, dog
Prolyl endopeptidase = target: T1, Prolyl endopeptidase (Homo sapiens, UniProt P48147); assay: Inhibition of PEP (unknown origin)
T1 sequence (P48147 whole entry): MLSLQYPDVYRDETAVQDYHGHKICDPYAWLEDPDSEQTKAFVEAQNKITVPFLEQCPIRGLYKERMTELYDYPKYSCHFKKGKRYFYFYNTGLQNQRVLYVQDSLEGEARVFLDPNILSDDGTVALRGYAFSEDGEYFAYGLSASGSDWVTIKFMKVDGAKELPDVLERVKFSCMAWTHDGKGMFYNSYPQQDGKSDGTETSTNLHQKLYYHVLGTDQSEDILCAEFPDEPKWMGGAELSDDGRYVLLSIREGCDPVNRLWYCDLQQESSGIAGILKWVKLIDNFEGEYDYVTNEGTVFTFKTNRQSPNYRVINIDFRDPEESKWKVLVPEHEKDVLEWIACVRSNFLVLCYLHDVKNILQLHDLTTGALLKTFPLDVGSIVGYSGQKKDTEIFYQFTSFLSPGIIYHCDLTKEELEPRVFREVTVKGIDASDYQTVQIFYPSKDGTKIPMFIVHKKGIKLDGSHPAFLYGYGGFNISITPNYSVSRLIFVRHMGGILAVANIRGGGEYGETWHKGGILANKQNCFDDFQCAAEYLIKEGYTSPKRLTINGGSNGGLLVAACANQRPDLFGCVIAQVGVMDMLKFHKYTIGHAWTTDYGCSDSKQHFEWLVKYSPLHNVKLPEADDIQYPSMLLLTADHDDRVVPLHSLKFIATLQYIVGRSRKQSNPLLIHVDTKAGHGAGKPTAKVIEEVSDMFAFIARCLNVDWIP

Dipeptidyl peptidase 8 = Dipeptidyl peptidase 8 (Homo sapiens, UniProt Q6V1X1); assay: Inhibition of DPP8 (unknown origin)
Dipeptidyl peptidase 9 = Dipeptidyl peptidase 9 (Homo sapiens, UniProt Q86TI2); assay: Inhibition of DPP9 (unknown origin)
[14] = Inhibition of potassium channel IKr (unknown origin)
[15] = target: Voltage-dependent L-type calcium channel subunit alpha-1C (Homo sapiens, UniProt Q13936); assay: Inhibition of Cav1.2 (unknown origin)
[16] = target: Sodium channel protein type 5 subunit alpha (Homo sapiens, UniProt Q14524); assay: Inhibition of Nav1.5 (unknown origin)
Procedure, shortened: (§3)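 Cardiac ion channel panel run on PatchXpress, testing functional currents (hERG/IKr, INa, ICaL) up to 30 μM. IKr was additionally assessed by nonfunctional MK-499 displacement binding.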

Plasma = assay: Plasma concentration in mouse at 0.3 mg/kg, po; type: ADME, organism-based; set-up: dose 0.3 mg/kg, route oral; details: in vivo
Procedure, shortened: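 Lean mice dosed orally 1 h before an oral dextrose challenge (OGTT); plasma drug concentration measured alongside plasma DPP-4 activity in the accompanying pharmacodynamic study.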

Dipeptidyl peptidase 4 = Dipeptidyl peptidase 4 (Mus musculus, UniProt P28843); assay: Inhibition of DPP4 in mouse plasma
Procedure, shortened: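 Plasma DPP-4 inhibition measured in 50% mouse plasma; IC50 read-out.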

[17] = Unbound fraction in CD-1 mouse plasma at 1 to 100 uM; type: ADME, cell-free
Procedure, shortened: (§4)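 Radiolabelled ([3H]) compound added to plasma at 1, 10 and 100 μM; mean percentage unbound reported for each species.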

[18] = Unbound fraction in Sprague-Dawley rat plasma at 1 to 100 uM; type: ADME, cell-free; procedure, shortened: as §4
[19] = Unbound fraction in beagle dog plasma at 1 to 100 uM; type: ADME, cell-free, Canis lupus familiaris; procedure, shortened: as §4
[20] = Unbound fraction in human plasma at 1 to 100 uM; type: ADME, cell-free; procedure, shortened: as §4
[21] = Ratio of drug level in brain to plasma in CD-1 mouse
[22] = Ratio of drug level in brain to plasma in Sprague-Dawley rat
[23] = Ratio of drug level in brain to plasma in beagle dog
[24] = Ratio of drug level in brain to plasma in human
Salmonella typhimurium = assay: Genotoxicity in Salmonella typhimurium by Ames mutagenicity test; type: toxicity, organism-based; details: salmonella enterica subsp. enterica serovar typhimurium
[25] = target: Voltage-gated L-type calcium channel (Homo sapiens, UniProt Q13936+Q13698+Q01668+O60840); assay: Effect on L-type Ca2+ channel (unknown origin) up to 30 uM; procedure, shortened: as §3
Rattus norvegicus [26] = assay: Toxicity in rat assessed as mortality at 100 mg/kg/day, po for 14 days; type: organism-based; set-up: route oral; details: in vivo, 336 h
Procedure, shortened: (§5)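 Exploratory 14-day oral safety study in male rats, dosed daily. Endpoints were mortality, physical signs observed over the dosing period, and clinical pathology parameters, including glucose and triglycerides.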

Rattus norvegicus [27] = assay: Toxicity in rat assessed as physical signs at 100 mg/kg/day, po for 14 days; type: organism-based; set-up: route oral; details: in vivo, 336 h; procedure, shortened: as §5
Rattus norvegicus [28] = assay: Toxicity in rat assessed as decrease in glucose level at 100 mg/kg/day, po for 14 days; type: organism-based; set-up: route oral; details: in vivo, 336 h; procedure, shortened: as §5
Rattus norvegicus [29] = assay: Toxicity in rat assessed as decrease in triglyceride level at 100 mg/kg/day, po for 14 days; type: organism-based; set-up: route oral; details: in vivo, 336 h; procedure, shortened: as §5
Rattus norvegicus [30] = assay: Toxicity in rat assessed as decrease in cholesterol level at 100 mg/kg/day, po for 14 days; type: organism-based; set-up: route oral; details: in vivo, 336 h; procedure, shortened: as §5
[31] = AUC (0 to 24 hrs) in rat at 100 mg/kg/day, po administered for 14 days; type: ADME, organism-based; set-up: dose 100 mg/kg/day, time < 24 hr, route oral; details: plasma
Procedure, shortened: (§6)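 Exploratory 14-day oral safety study in male rats dosed at 100 mg/kg/day; AUC(0-24h), Cmax and Tmax determined.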

[32] = Cmax in rat at 100 mg/kg/day, po administered for 14 days; type: ADME, organism-based; set-up: dose 100 mg/kg/day, route oral; details: in vivo; procedure, shortened: as §6
[33] = Tmax in rat at 100 mg/kg/day, po administered for 14 days; type: ADME, organism-based; set-up: route oral; details: in vivo; procedure, shortened: as §6
Dipeptidyl peptidase 2 = Dipeptidyl peptidase 2 (Homo sapiens, UniProt Q9UHL4); assay: Inhibition of QPP (unknown origin)
Prolyl endopeptidase FAP = target: T2, Prolyl endopeptidase FAP (Homo sapiens, UniProt Q12884); assay: Inhibition of FAP (unknown origin)
T2 sequence (Q12884 whole entry): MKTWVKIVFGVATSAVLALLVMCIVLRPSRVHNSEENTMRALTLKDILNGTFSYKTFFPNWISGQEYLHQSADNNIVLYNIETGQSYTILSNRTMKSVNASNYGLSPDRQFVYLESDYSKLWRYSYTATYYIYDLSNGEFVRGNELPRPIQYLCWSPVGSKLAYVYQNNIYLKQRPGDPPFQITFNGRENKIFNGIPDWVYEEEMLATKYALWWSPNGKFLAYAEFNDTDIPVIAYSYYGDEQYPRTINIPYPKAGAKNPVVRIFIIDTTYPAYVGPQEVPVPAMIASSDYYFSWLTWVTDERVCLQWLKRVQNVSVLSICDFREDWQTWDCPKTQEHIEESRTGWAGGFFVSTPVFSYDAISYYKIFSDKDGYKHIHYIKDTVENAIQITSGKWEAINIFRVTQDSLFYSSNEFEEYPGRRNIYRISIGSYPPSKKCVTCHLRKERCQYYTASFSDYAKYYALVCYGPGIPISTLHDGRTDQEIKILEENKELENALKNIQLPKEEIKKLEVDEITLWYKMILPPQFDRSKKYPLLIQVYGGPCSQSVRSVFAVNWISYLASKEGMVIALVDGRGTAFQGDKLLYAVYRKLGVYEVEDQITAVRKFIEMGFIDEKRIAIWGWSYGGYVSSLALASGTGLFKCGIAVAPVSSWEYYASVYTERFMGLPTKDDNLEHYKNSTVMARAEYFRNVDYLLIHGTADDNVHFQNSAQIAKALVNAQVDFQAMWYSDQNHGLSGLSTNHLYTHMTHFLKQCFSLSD

Mus musculus [34] = species: Mus musculus; assay: animal or person; details: Blood, po, 1 h, read-out: INH
Mus musculus [35] = species: Mus musculus; assay: animal or person; details: Blood, po, 1 h, read-out: INH; remark: listed apart in the source
Mus musculus [36] = species: Mus musculus; assay: animal or person; details: Plasma, po, read-out: INH

Sodium channel protein type 5 subunit alpha, sequence (Q14524 whole entry): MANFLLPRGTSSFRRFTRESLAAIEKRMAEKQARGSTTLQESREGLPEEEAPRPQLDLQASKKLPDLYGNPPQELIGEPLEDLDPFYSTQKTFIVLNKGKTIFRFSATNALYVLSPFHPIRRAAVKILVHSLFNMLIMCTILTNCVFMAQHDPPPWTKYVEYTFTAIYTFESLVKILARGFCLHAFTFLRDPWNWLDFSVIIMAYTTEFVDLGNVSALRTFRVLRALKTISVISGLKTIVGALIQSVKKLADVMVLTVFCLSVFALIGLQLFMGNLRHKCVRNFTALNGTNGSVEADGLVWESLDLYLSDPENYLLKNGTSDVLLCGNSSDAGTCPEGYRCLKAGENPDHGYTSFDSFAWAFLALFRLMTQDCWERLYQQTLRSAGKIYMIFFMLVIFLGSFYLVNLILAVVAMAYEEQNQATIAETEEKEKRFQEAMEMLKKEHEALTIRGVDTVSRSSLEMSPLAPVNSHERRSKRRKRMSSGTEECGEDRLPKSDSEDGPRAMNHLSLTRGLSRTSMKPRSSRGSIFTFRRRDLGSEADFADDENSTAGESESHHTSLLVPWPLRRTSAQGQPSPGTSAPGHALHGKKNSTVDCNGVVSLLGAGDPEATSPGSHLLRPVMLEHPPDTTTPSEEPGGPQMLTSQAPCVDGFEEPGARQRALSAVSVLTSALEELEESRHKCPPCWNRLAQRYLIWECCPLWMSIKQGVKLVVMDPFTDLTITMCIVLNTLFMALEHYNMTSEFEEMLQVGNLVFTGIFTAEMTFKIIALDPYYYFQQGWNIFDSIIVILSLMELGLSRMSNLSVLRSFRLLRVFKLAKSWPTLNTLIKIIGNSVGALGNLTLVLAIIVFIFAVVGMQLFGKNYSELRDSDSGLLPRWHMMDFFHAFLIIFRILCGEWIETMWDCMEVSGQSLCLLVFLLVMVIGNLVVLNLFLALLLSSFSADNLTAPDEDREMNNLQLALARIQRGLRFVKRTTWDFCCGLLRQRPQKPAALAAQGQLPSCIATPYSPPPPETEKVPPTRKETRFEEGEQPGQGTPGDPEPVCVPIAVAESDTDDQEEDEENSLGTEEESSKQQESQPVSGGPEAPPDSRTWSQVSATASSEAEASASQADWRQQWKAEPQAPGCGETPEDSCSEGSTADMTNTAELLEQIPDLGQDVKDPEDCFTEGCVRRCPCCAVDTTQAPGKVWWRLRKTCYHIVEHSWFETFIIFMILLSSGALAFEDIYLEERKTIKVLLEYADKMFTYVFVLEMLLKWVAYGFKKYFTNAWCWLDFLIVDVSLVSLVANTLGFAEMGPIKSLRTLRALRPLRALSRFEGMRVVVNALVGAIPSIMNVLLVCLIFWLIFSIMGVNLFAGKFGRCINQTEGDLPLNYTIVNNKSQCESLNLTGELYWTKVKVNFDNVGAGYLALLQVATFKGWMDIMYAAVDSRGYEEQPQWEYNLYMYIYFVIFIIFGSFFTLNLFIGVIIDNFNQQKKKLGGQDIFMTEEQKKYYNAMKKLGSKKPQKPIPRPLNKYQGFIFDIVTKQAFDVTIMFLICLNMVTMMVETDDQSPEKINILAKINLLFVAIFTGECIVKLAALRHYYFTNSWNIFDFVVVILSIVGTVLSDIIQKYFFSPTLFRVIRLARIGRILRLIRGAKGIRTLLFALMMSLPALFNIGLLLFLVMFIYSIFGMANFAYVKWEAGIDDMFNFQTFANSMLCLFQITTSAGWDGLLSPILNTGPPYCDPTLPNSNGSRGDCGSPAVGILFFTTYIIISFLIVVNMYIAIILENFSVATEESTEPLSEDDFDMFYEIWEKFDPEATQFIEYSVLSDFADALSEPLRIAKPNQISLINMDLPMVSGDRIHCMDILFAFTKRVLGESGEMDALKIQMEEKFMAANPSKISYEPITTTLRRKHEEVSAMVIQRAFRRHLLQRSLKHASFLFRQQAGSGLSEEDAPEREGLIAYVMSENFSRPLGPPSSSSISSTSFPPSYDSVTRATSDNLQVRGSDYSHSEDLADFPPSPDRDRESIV
Voltage-dependent L-type calcium channel subunit alpha-1C, sequence (Q13936 whole entry): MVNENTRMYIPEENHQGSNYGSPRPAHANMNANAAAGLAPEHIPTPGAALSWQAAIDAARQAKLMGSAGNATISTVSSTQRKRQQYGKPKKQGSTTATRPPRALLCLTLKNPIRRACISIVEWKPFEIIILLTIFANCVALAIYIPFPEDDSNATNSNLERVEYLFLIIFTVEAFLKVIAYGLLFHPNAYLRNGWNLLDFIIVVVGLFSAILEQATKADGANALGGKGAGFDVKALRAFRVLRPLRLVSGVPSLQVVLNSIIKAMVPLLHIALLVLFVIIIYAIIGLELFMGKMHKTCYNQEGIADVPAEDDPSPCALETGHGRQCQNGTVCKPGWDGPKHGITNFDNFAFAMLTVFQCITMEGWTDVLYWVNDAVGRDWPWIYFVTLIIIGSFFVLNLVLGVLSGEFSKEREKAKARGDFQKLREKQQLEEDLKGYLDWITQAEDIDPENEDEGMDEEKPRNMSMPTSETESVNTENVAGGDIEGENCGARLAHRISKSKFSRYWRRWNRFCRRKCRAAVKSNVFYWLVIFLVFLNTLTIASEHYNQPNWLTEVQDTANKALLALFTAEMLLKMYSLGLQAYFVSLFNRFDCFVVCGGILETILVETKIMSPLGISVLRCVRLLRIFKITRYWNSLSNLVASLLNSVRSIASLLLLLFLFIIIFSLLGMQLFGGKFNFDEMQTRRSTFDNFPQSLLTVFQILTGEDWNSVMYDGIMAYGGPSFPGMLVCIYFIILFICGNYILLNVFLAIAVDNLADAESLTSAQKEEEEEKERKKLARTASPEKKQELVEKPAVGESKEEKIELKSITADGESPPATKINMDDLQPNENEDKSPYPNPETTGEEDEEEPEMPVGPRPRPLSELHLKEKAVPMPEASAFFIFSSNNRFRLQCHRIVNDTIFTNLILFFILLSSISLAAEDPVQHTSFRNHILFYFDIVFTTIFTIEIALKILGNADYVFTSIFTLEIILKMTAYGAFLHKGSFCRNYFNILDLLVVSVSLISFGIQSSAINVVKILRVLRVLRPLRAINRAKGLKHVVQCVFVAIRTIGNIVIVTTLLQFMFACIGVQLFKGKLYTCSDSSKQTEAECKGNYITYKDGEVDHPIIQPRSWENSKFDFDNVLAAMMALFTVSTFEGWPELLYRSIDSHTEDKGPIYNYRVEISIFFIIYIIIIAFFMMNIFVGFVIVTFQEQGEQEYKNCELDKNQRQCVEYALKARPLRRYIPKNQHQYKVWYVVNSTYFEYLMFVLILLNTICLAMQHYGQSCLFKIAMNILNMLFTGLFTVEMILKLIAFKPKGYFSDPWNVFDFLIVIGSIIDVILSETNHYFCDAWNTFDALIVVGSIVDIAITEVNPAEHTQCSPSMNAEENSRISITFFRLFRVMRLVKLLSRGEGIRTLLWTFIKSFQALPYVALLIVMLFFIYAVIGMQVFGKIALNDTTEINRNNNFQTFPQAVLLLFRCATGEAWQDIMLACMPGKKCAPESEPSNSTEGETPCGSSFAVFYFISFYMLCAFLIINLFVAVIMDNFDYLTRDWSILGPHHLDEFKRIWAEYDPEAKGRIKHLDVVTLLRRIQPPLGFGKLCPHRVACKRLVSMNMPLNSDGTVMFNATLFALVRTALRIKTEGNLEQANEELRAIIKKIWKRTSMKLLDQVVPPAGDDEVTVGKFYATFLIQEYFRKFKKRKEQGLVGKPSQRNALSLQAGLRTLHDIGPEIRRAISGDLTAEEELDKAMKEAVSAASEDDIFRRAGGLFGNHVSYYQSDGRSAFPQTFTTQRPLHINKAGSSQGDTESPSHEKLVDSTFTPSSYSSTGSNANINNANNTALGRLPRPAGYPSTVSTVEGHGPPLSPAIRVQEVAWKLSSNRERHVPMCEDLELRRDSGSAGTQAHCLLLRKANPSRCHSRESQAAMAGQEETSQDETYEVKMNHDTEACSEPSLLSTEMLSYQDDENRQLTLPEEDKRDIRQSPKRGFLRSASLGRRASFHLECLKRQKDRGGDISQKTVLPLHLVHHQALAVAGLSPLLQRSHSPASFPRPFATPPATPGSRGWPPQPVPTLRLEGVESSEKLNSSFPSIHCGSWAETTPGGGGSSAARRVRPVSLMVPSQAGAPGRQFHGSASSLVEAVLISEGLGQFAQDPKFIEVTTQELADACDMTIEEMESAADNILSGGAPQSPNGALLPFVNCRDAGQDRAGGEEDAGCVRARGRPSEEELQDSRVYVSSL
Dipeptidyl peptidase 9, sequence (Q86TI2 whole entry): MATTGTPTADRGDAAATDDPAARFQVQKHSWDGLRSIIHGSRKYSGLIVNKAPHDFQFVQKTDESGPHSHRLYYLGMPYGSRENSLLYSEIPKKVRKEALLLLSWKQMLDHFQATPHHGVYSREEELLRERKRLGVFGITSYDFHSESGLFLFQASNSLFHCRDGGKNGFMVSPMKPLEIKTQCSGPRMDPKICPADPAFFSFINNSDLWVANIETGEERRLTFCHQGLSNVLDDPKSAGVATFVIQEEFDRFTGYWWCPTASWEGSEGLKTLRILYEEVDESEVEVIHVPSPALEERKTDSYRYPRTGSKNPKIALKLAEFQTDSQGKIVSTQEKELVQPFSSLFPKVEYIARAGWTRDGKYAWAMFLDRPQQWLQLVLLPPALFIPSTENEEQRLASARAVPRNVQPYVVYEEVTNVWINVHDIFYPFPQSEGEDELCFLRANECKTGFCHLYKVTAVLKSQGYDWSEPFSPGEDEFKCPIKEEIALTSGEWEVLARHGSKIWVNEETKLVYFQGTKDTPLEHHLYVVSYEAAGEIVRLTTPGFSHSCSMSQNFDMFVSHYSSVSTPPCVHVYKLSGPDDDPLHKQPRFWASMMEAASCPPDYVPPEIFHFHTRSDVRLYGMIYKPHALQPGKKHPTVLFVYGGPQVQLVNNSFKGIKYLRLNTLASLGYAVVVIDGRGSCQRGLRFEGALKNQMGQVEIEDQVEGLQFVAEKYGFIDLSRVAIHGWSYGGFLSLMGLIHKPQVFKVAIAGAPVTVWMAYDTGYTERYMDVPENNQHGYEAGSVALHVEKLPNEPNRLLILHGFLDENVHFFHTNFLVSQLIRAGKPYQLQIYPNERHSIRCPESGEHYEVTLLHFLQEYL

Compound: CS(=O)(=O)n1cc2c(n1)CN([C@H]1CO[C@H](c3cc(F)ccc3F)[C@@H](N)C1)C2.O=C(O)C(F)(F)F
- clearance [1]: 1.1 mL/min/kg
- Vd [2]: 0.8 L/kg
- half-life [3]: 11 h
- Cmax [4]: 9 µM
- Tmax [5]: 1 h
- bioavailability [6]: 100%
- AUC/dose (Rattus norvegicus [7]): 47.8 µM·h/mg/kg
- Vd [8]: 1.3 L/kg
- Cmax [9]: 5.9 µM
- Tmax [10]: 1.3 h
- AUC/dose (Canis familiaris): 54 µM·h/mg/kg
- clearance (in vivo [11]): 0.9 mL/min/kg
- bioavailability (in vivo [12]): 100%
- half-life (in vivo [13]): 22 h

Compound: CS(=O)(=O)n1cc2c(n1)CN([C@H]1CO[C@H](c3cc(F)ccc3F)[C@@H](N)C1)C2 [OMARIGLIPTIN]
- IC50 (Prolyl endopeptidase): > 67 µM
- IC50 (Dipeptidyl peptidase 8): > 67 µM
- IC50 (Dipeptidyl peptidase 9): > 67 µM
- IC50 [14]: > 30 µM
- IC50 [15]: > 30 µM
- IC50 [16]: > 30 µM
- concentration (Plasma): 0.521 µM
- IC50 (Dipeptidyl peptidase 4): 0.0439 µM
- fraction unbound at up to 100 µM [17]: 0.38
- fraction unbound at up to 100 µM [18]: 0.15
- fraction unbound at up to 100 µM [19]: 0.43
- fraction unbound at up to 100 µM [20]: 0.68
- Kp [21]: 0.6
- Kp [22]: 0.6
- Kp [23]: 0.6
- Kp [24]: 0.6
- Activity (Salmonella typhimurium): Non-toxic
- Activity [25]: Not Active
- Activity (Rattus norvegicus [26]): Non-toxic
- Activity (Rattus norvegicus [27]): Non-toxic
- Activity (Rattus norvegicus [28]): Toxic
- Activity (Rattus norvegicus [29]): Toxic
- Activity (Rattus norvegicus [30]): Toxic
- AUC at 24 h [31]: 5000 µM·h
- Cmax [32]: 371 µM
- Tmax [33]: 2 h
- IC50 (Dipeptidyl peptidase 2): > 67 µM
- IC50 (Prolyl endopeptidase FAP): > 67 µM
- inhibition in vivo at 0.01 mg/kg (Mus musculus [34]): 7%
- inhibition in vivo at 0.3 mg/kg (Mus musculus [35]): 51%
- inhibition in vivo at 0.3 mg/kg (Mus musculus [36]): 85%
